NPY1 pot ag – potentiators or agonists of human neuropeptide Y receptor Y1 | P25929 | NPY-Y1 expressing cells, potentiator/agonist activation | activation, % at 3.6 µM | hit rate 0.37% among 220,000 | AID 1304; in the data active = activation above about 33%, passing the limit was not always enough;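 also: cells stimulated with NPY at EC10 then isoproterenol at EC100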
Target sequence (P25929 whole entry, looked up): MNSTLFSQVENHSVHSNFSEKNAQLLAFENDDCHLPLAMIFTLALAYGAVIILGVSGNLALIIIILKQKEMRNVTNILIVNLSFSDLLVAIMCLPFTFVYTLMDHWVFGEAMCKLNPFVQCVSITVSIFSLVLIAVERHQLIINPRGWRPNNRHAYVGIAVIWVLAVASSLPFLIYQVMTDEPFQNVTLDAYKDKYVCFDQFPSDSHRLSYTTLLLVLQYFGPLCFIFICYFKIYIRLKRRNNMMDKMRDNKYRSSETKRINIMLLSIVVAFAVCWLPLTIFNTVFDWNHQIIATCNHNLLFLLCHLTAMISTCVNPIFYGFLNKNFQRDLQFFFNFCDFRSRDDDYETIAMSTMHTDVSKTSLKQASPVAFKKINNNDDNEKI
NPY2 pot ag – potentiators or agonists of human neuropeptide Y receptor Y2. P49146. cells expressing NPY-Y2, potentiator/agonist read-out. activation, % at 3.6 µM. hit rate 0.45% among 220,000; in the data active = activation above about 27%;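 also: cells stimulated with NPY near EC25 plus isoproterenol at EC100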
NPY Y2 blocker – blocks the human neuropeptide Y Y2 receptor. NPY-Y2 expressing cells, antagonist mode. P49146. inhibition, % at 2.7 µM. hit rate 0.99% among 140,000; in the data active = inhibition above about 17%
NPY Y1 blocker – NPY-Y1 (human) receptor antagonism | P25929 | HEK293-CNG Y1 cells, membrane potential fluorescence; NPY at EC95, then isoproterenol | inhibition, % at 3.6 µM | hit rate 1% among 200,000 | AID 1040;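 active = inhibition above the campaign mean inhibition of all tested compounds plus 3 SD, cut at about 20% in these data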
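Material: HEK293 Y1/CNG channel cell line; also added: NPY (25 nM), isoproterenol (1 µM), Ro 20-1724 (25 µM); doses: one concentration, 3.6 µM, in 0.4% DMSO; schedule: compound incubation 1 h at room temperature, readout 45 min post-stimulation; technique: membrane potential fluorescence; measure: fluorescence ratio normalized to % inhibition between controls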
NPY-Y1 antag ct – counter-screen for NPY-Y2 antagonists: human NPY-Y1 antagonism; inhibition, % at 3.6 µM; cell-based NPY-Y1 antagonism counterscreen; hit rate 19% among 710; shares compounds with NPY Y2 blocker; in the data active = inhibition above about 20%;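 also: cells challenged with NPY then isoproterenol with cAMP sensed through a CNG channel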
NPY-Y2 ant conf – confirmation of human neuropeptide Y receptor Y2 antagonists. shares compounds with NPY Y2 blocker. inhibition, % at 2.8 µM. HEK293 NPY-Y2 CNG channel, membrane potential fluorescence. hit rate 32% among 710;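 active = mean inhibition of triplicate wells above the hit cutoff set in the primary screen, cut at about 17% in these data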
Numbers stand for hits; 0 = inactive; - = no result shown. Sampled rows, rich in hits. Any-hit rate of the full collection: about 1.9%.

SMILES	NPY1 pot ag	NPY2 pot ag	NPY Y2 blocker	NPY Y1 blocker	NPY-Y1 antag ct	NPY-Y2 ant conf
CC(C)CCOc1ccc(C2=NNC(=O)CC2)cc1	0	0	42	0	20	41
O=c1[nH]c2ccc(S(=O)(=O)N3CCN(c4ccccc4F)CC3)cc2s1	0	0	18	0	0	0
O=C(NC(Nc1nc2ccc([N+](=O)[O-])cc2s1)(C(F)(F)F)C(F)(F)F)c1ccccc1Cl	55	83	24	0	0	0
CSc1nnc2c3cc(C)ccc3n(Cc3ccccc3)c2n1	0	0	28	0	23	42
COC(=O)c1ccc(COc2ccc(/C=N/NC(N)=S)cc2)o1	0	0	-	-	-	-
CC1(c2cc([N+](=O)[O-])cc([N+](=O)[O-])c2)CC(C)(C)N(C(=O)c2ccccc2)c2ccccc21 (centres undefined)	0	0	0	0	-	-
C=CCOc1ccc2ccccc2c1/C=N/O	0	0	20.0	0	0	0
O=C(c1ccco1)N(CCC(c1ccccc1)c1ccco1)Cc1ccccc1 (centres undefined)	0	0	18	0	0	0
S=C1NCN(C2CCCCC2)CN1CCc1ccccc1	0	0	-	-	-	-
COc1ccc(Nc2nc(N)c([N+](=O)[O-])c(NCCO)n2)cc1	0	0	-	-	-	-
CCCCc1ccc(N/C(N)=N/c2nc(C)cc(C)n2)cc1	0	0	-	-	-	-
COc1ccc(-c2nnc3sc(C(C)N4C(=O)c5ccccc5C4=O)nn23)cc1 (centres undefined)	0	0	21	0	0	29
c1ccc(CSc2nc3ccccc3[nH]2)cc1	0	0	-	-	-	-
CCN(CC)C(=O)CSc1nc(-c2cccs2)cc(-c2cccs2)c1C#N	0	0	18	0	0	0
CCCc1cc(=O)[nH]c(SCC(=O)c2cc(C)n(C)c2C)n1	0	0	19	0	0	0
COc1ccc(C(=O)C2CCCN(Cc3cnc(N4CCOCC4)s3)C2)c(OC)c1 (centres undefined)	0	0	-	0	-	-
CC(C)c1ccc(NC(=O)c2snc3ccc(Cl)cc23)cc1	0	0	26	0	0	0
CN(C)Cc1ccccc1Sc1cccc2ccccc12	0	0	22.4	0	0	21.0
Nc1c(C(=O)NCc2ccc3c(c2)OCO3)c2nc3ccccc3nc2n1CCCN1CCOCC1	0	0	19	0	0	0
Cn1c(-c2sc3ccccc3c2Cl)n[nH]c1=S	0	0	17	0	0	0
Cc1c(N(C)C)nc2ccccc2c1N	0	0	0	0	-	-
CC1(C)C2C(Cl)(Cl)C2(C)c2ccccc2N1C=O (centres undefined)	0	0	-	-	-	-
O=C(CSCc1ccccc1)Nc1ccc2c(c1)OCO2	0	0	0	0	-	-
COc1ccc(/C=N/NC(=O)CN(CCc2ccccc2)S(=O)(=O)c2ccc(NC(C)=O)cc2)cc1OC	0	0	18	0	0	44
N#CCCNc1c(Cl)cc(Cl)cc1C(=O)O	0	0	0	0	-	-
SMILES	NPY1 pot ag	NPY2 pot ag	NPY Y2 blocker	NPY Y1 blocker	NPY-Y1 antag ct	NPY-Y2 ant conf
CCN(CC)S(=O)(=O)c1cc(NC(=O)CSc2nccn2C)ccc1C	0	0	-	0	-	-
c1ccc(CN2C3=NCCN3c3ccccc32)cc1	0	0	0	0	-	-
OCCNCc1cc(Br)ccc1OCc1ccccc1Cl	0	0	22	0	0	0
CC1(C)CC2CC(C)(CN2C(=O)COc2cccc3ccccc23)C1 (centres undefined)	0	0	17.3	0	0	0
c1ccc(-c2c(-c3ccccc3)n(Cc3ccco3)c3ncnc(NCCCn4ccnc4)c23)cc1	0	0	29.4	0	0	0
O=C(NCc1nc2ccccc2[nH]1)c1ccc(Cl)c(S(=O)(=O)N2CCCC2)c1	0	0	0	0	-	-
CN(C)CCCNS(=O)(=O)c1ccc(N2CCC(c3ccc(Cl)cc3)=N2)cc1	0	0	18	0	0	0
COc1ccc(C2C(C(=O)c3cccs3)=C(O)C(=O)N2c2cccc(C)n2)cc1 (centres undefined)	0	0	-	-	-	-
Cc1ccccc1-n1nc(CSc2nc3ccccc3[nH]2)c(-c2ccccc2)c1N	0	0	0	0	-	-
O=C(O)CSC1=NC(=Nc2ccc(Cl)cc2)C2(CCCCC2)N1c1cccc(C(=O)O)c1	0	0	0	0	-	-
COc1ccc(NC(=S)N(CCN2CCOCC2)Cc2cc3cc4c(cc3[nH]c2=O)OCCO4)cc1	0	0	-	0	-	-
COc1cc(/C=N/NC(=O)CN(CCc2ccccc2)S(=O)(=O)c2ccc(NC(C)=O)cc2)cc(OC)c1OC	0	0	0	0	-	-
Cc1ccc(CN(Cc2cc3cccc(C)c3[nH]c2=O)C(=S)NCCCN(C)C)cc1	0	0	-	0	-	-
CCOc1ccc(OCCSc2nnnn2C2CCCCC2)cc1	0	0	17	0	0	0
CCN1c2ccccc2-c2nc3ccccc3n2C1c1ccco1 (centres undefined)	0	0	19	0	0	0
c1ccc(N2CCN(c3nc(NCc4ccco4)c4ccccc4n3)CC2)cc1	0	31.8	19.4	0	0	0
COC(=O)c1ccc(C2C(Oc3ccccc3)C(=O)N2CCc2ccc(F)cc2)cc1 (centres undefined)	0	0	24.1	0	29.6	0
CS(=O)(=O)NCc1nnc(SCc2ccccc2C(F)(F)F)o1	0	0	0	0	-	-
Cc1ccc(CSCCNC(=O)c2ccc(N(C)S(=O)(=O)c3ccccc3)cc2)cc1	0	0	18	0	0	0
OC(c1cc(-c2ccc(Cl)cc2)nc2ccccc12)C1CCCCN1 (centres undefined)	0	0	-	-	-	-
COc1ccc(C2Nc3ccccc3C(=O)N2c2ccc(C)cc2)cc1Cn1nnc2ccccc21 (centres undefined)	0	0	0	0	-	-
Cc1nc(N2CCOCC2)c2c(C)c(C(=O)Nc3ccccc3Cl)sc2n1	0	0	-	0	-	-
N#C/C(=C(/O)c1ccco1)c1nc2ccccc2s1	0	0	0	0	-	-
C=CCn1c(SCC(=O)N2CCc3ccccc3C2)nc2sc(C)c(C)c2c1=O	0	0	19	0	0	0
COc1ccc(/C=N/NC(=O)CCOc2ccccc2C)cc1OC	0	0	35	0	0	0
COc1ccc(N(CC(=O)NCc2ccc(C)cc2)S(=O)(=O)c2c(C)nn(C)c2C)cc1	0	0	0	0	-	-
Cc1ccc(C)c(NS(=O)(=O)c2cc(C(=O)Nc3ccccc3-c3ccccc3)ccc2Cl)c1	0	0	68.8	0	0	103.2
Cc1onc(-c2ccccc2Cl)c1C(=O)Nc1sc2c(c1C#N)CCC2	0	0	25.8	0	0	17.9
CC1=CC(C)(C)N(S(=O)(=O)c2ccc(C)cc2)c2ccccc21	0	0	20	0	31	26
COc1ccc(CN(C)C(=S)Nc2ccc(Cl)cc2)cc1	0	0	-	0	-	-
